From ChEMBL document CHEMBL4823321, “Improving the Adjuvanticity of Small Molecule Immune Potentiators Using Covalently Linked NF-κB Modulators” (ACS Med Chem Lett, 2021) come the findings set out here.

The subject of one data set is BMDC. As to the kind of experiment: Modulator activity at NF-kappaB in C57BL/6 mouse BMDC cells assessed as increase in cell surface CD40 expression at 200 nM measured after 8 hrs by FACS analysis. Format: cell-based. The conditions noted are these: filed as modulator. In a few lines:
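Murine bone-marrow-derived dendritic cells incubated 8 h with compounds at 200 nM; cells stained for surface CD40 and quantified by flow cytometry.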
A general note: A flow cytometer gives signals particle by particle.

Data set [1] deals with TLR7 and TLR8 (Mus musculus) (UniProt P58681+P58682). The data set is described as follows: Agonist activity at TLR7/8 in mouse RAW-blue cells assessed as immune activation by measuring induction of NFkappaB activation at 500 nM measured after 24 hrs by quanti-blue SEAP reporter gene-based assay. Type of data set: cell-based. The conditions noted are these: filed as agonist. In a few lines: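 RAW-Blue macrophages exposed to compounds at 500 nM for 24 h at 37 °C; NF-κB-driven reporter read-out; triplicate samples; one-way ANOVA against TLR7/8 SMIP.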
On the technique in general: A reporter such as luciferase makes a cellular process visible.

Data set [2] in a line: Toxicity in C57BL/6 mouse BMDC cells assessed as induction of inflammation by measuring increase in IL-6 secretion at 200 nM measured after 8 hrs by ELISA. The following applies: 0.2 µM. Type of data set: cell-based. The method, boiled down:
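Murine bone-marrow-derived dendritic cells incubated 8 h with compounds at 200 nM; secreted IL-6 quantified by ELISA; triplicate; one-way ANOVA versus TLR7/8 SMIP.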
Background: An ELISA detects its analyte on a solid surface through an enzyme-linked reagent.

Data set [3] deals with RAW264.7. As to the kind of experiment: Antioxidant activity in mouse RAW264.7 cells assessed as reduction in intracellular ROS level measured after 16 hrs by CM-H2DCFDA based flow cytometry analysis relative to TLR7/8 SMIP. Type of data set: functional. The method, boiled down: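 RAW macrophages incubated with compounds for 16 h, then loaded with CM-H2DCFDA; intracellular ROS fluorescence quantified by flow cytometry.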

Data set [4] deals with RAW264.7. As to the kind of experiment: Inhibition of NO production in mouse RAW264.7 cells at 500 nM incubated for 16 hrs by Griess reagent based analysis. Format: functional, cell-based. The method, boiled down: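 Nitrite measured with Griess reagent in supernatants of RAW macrophages incubated 16 h with 500 nM compounds; triplicate; one-way ANOVA versus TLR7/8 SMIP.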

Data set [5] concerns RAW264.7. As to the kind of experiment: Inhibition of COX-2 expression in mouse RAW264.7 cells at 500 nM incubated for 16 hrs by western blot analysis. Type of data set: functional, cell-based. In a few lines: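 After 16 h with 500 nM compounds, RAW macrophages were lysed; proteins separated by SDS-PAGE, transferred to membrane and probed with anti-COX-2 antibody; triplicate.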

For data set [6], the system named is RAW264.7. As to the kind of experiment: Inhibition of iNOS expression in mouse RAW264.7 cells at 500 nM incubated for 16 hrs by western blot analysis. Type of data set: functional, cell-based.
Data set [7] is described as follows: Systemic toxicity in C57BL/6 mouse assessed as increase in serum TNF-alpha level administered intramuscularly in presence of ovalbumin measured after 1 hr. The following applies: in vivo, im. The method, boiled down:
(§1)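 Mice vaccinated with ovalbumin admixed with adjuvant in PBS, i.m.; serum collected 1 h after injection for IL-6 and TNF-α; one-way ANOVA versus PBS control.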

Data set [8] deals with Mus musculus. As to the kind of experiment: Immuno-adjuvant activity in C57BL/6 mouse assessed as increase in levels of anti-OVA Ig (A+G+M) administered intramuscularly on day 1 and as booster dose on day 14 in presence of ovalbumin and measured on day 28 by ELISA. Type of data set: functional, organism-based. The following applies: time 28.0 day. The method, boiled down:
(§2)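 Ovalbumin plus adjuvant in PBS given i.m., boosted on day 14; sera collected at sacrifice on day 28 and anti-OVA antibodies measured; one-way ANOVA versus PBS control.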

Data set [9] relates to Mus musculus. The data set is described as follows: Induction of T-cell immunity in C57BL/6 mouse splenocytes assessed as increase in CD3+CD8+ tetramer administered intramuscularly on day 1 and as booster dose on day 14 in presence of ovalbumin and SINFEKL MHC specific tetramer measured on day 28 by flow cytometric analysis. Format: functional, cell-based. The following applies: time 28.0 day.

The next data set relates to Splenocyte. As to the kind of experiment: Induction of innate immunity in C57BL/6 mouse naive splenocyte assessed as increase in cell proliferation at 3 uM measured after 48 hrs by MTT assay. Type of data set: functional, tissue-based. The method, boiled down:
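Naive splenocytes incubated 48 h with compounds to assess proliferation.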

The nature of data set [10]: Systemic toxicity in CT26 cells xenografted BALB/c mouse tumor model assessed as increase in serum TNF-alpha level at 20 nmol, IT and measured after 2 hrs. Type of data set: cell-based. The conditions noted are these: in vivo, other. The method, boiled down: (§3)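 Subcutaneous CT-26 tumors established for 11 days, then compounds given by peritumoral injection; serum collected 2 h later for TNF-α and IL-6.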

Data set [11] can be described thus: Systemic toxicity in CT26 cells xenografted BALB/c mouse tumor model assessed as increase in serum IL-6 level at 20 nmol, IT and measured after 2 hrs. Type of data set: cell-based. The following applies: in vivo, other. In a few lines: as §3
Data set [12] can be described thus: Systemic toxicity in CT26 cells xenografted BALB/c mouse tumor model assessed as reduction in white blood count in peripheral blood at 20 nmol, IT and measured after 24 hrs by hematological analysis. Format: cell-based. The conditions noted are these: in vivo, other. The method, boiled down: (§4)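 Subcutaneous CT-26 tumors established for 11 days, then compounds given peritumorally; peripheral blood collected 24 h later for hematological analysis of white blood cell and lymphocyte counts.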

A short description of data set [13]: Systemic toxicity in C57BL/6 mouse assessed as increase in serum IL-6 level administered intramuscularly in presence of ovalbumin measured after 1 hr. The conditions noted are these: in vivo, im. The method, boiled down: as §1
Data set [14] relates to Mus musculus. The data set is described as follows: Immuno-adjuvant activity in C57BL/6 mouse assessed as increase in levels of anti-OVA IgG administered intramuscularly on day 1 and as booster dose on day 14 in presence of ovalbumin and measured on day 28 by ELISA. Type of data set: functional, organism-based. The following applies: time 28.0 day. In a few lines:
as §2

The nature of data set [15]: Systemic toxicity in CT26 cells xenografted BALB/c mouse tumor model assessed as reduction in lymphocyte count in peripheral blood at 20 nmol, IT and measured after 24 hrs by hematological analysis. The following applies: in vivo, other. Type of data set: cell-based. The method, boiled down:
as §4

In another data set the test system is CT26. The data set is described as follows: Antitumor activity against mouse CT26 cells xenografted in BALB/c mouse assessed as survival rate at 20 nmol, IT administered on day 15,19 and 23 and measured on day 35. Format: functional. The method, boiled down: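 Subcutaneous CT-26 colon carcinoma in mice. Once tumors were established at day 11, […], compounds were given by peritumoral injection, then three more injections every 4 days. Tumor size was measured every alternate day. Animals were euthanized when a tumor reached 20 mm in any linear dimension. Kaplan–Meier survival was followed until day 35.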

Data set [16] relates to Mus musculus. The data set is described as follows: Immuno-adjuvant activity in C57BL/6 mouse assessed as increase in levels of anti-OVA IgA administered intramuscularly on day 1 and as booster dose on day 14 in presence of ovalbumin and measured on day 28 by ELISA. Format: functional, organism-based. The following applies: time 28.0 day.

The source made the active and inactive calls. No cut-off for these calls is given here.

TLR7 and TLR8 (Mus musculus), sequence (P58681 whole entry, looked up): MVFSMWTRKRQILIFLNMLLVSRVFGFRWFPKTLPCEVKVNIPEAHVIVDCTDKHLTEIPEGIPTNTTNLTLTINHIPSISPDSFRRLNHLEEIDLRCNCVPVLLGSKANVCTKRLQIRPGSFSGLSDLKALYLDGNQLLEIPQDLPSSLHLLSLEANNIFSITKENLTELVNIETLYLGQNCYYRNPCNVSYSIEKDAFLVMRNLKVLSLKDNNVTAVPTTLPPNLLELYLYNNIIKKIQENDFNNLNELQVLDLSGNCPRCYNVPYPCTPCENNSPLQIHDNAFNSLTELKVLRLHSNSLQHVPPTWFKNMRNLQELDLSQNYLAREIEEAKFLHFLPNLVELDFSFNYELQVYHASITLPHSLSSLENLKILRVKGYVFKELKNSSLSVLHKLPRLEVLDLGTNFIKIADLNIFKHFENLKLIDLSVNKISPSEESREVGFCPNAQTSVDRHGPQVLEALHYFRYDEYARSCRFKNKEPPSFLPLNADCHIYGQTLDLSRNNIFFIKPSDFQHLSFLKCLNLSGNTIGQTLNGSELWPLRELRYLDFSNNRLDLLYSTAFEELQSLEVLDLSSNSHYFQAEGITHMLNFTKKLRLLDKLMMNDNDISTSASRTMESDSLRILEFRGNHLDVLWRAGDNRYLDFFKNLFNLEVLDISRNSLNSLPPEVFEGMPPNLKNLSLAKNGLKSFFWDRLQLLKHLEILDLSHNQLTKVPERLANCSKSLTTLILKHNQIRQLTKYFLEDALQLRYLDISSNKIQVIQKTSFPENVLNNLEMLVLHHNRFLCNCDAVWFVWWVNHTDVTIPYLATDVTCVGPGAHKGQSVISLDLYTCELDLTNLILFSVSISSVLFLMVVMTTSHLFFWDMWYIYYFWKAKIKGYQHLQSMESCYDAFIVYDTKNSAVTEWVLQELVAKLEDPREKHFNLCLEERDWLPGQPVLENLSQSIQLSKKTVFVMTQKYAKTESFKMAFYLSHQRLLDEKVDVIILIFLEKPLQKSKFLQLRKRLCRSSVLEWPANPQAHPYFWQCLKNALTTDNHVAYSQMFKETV
TLR7 and TLR8 (Mus musculus), sequence (P58682 whole entry, looked up): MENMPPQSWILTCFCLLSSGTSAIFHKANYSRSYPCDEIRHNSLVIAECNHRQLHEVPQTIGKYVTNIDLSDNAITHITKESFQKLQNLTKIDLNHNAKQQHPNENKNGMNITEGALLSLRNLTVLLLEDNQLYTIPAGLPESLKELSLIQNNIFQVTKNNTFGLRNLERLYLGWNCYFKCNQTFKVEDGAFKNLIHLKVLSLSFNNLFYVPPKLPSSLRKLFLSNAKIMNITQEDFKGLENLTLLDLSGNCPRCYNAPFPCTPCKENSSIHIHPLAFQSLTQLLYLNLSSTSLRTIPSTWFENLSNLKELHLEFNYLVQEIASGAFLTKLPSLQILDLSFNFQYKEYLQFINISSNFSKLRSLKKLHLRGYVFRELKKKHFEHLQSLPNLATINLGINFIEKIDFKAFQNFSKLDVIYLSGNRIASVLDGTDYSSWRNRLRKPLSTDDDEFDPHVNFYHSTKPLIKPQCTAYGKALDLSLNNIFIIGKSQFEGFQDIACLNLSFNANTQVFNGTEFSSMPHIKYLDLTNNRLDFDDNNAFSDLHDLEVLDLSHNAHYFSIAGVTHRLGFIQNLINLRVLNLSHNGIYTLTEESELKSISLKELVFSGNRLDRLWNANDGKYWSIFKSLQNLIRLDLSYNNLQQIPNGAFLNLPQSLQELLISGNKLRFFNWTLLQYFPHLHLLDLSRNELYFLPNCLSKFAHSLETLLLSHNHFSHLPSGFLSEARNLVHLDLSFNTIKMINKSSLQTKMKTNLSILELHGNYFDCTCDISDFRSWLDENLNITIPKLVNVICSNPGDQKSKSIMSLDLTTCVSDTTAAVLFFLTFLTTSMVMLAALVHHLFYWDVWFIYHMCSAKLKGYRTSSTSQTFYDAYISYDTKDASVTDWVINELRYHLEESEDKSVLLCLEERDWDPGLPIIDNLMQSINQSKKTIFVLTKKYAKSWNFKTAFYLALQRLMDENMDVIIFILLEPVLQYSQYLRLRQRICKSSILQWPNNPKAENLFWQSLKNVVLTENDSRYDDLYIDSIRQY

For `CCCCc1nc2c(N)nc3ccccc3c2n1Cc1ccc(CNC(=O)NCCc2ccc(O)c(O)c2)cc1`, the outcome (in the data set with BMDC; in [1]; with Mus musculus [8]; in the data set on Splenocyte; in the data set on Mus musculus [14]) was Active. Also, the Activity result in data set [2], in data set [7], in data set [10], in data set [11], in data set [12] and in [13] was “Non-Toxic” throughout. For the same compound, in data set [15], the Activity entry is listed as “Non-Toxic”. Also, the “inhibition (INH)” value in the data set on RAW264.7 [3] came out at 50%. The inhibition result in the data set with RAW264.7 [4] and in the data set on RAW264.7 [6] was “Active” each time. In addition, the inhibition entry with RAW264.7 [5] was “inactive”. In the data set on Mus musculus [9], the result was inactive.
Turning to `CCCCc1nc2c(N)nc3ccccc3c2n1Cc1ccc(CNC(=O)c2ccc(-c3cccc(O)c3)cc2O)cc1`, the result (with BMDC; in data set [1]; in the data set with Splenocyte) was Active. Also, the Activity entry is “Toxic” in [2]; “Non-Toxic” in data set [10]; “Non-Toxic” in data set [11]; “Non-Toxic” in [12]; “Non-Toxic” in data set [15]. The “inhibition (INH)” value in the data set on RAW264.7 [3] was determined as 50%. Also, the inhibition result with RAW264.7 [4] and with RAW264.7 [6] was “Active” each time. Also, in the data set on RAW264.7 [5], the inhibition result was “inactive”.
Take `CCCCc1nc2c(N)nc3ccccc3c2n1Cc1ccc(CNC(=O)c2cccc(-c3cccc(O)c3)c2)cc1`: the outcome (in the data set with BMDC; in data set [1]; with Splenocyte) was Active. Further, the Activity result in data set [2], in data set [7], in data set [10], in data set [11], in data set [12] and in data set [13] was “Non-Toxic” in each case. In addition, the Activity result in data set [15] is on record as “Non-Toxic”. Also, in the data set on RAW264.7 [3], the “inhibition (INH)” value is 50%. For the same compound, the inhibition result in the data set with RAW264.7 [4] and in the data set on RAW264.7 [6] was “Active” each time. For the same compound, the inhibition result in the data set with RAW264.7 [5] was “inactive”. Besides, the outcome in the data set with Mus musculus [9] was inactive.
As to `CCCCc1nc2c(N)nc3ccccc3c2n1Cc1ccccc1`, the outcome (in the data set with BMDC; in data set [1]; in the data set on Splenocyte) was Active. For the same compound, the Activity result in data set [2], in data set [10], in [11], in data set [12] and in data set [15] was “Toxic” throughout.
Turning to `CCCCCCCCCCCCCCCCCC(=O)NCCCCOn1c(CCCC)nc2c(N)nc3ccccc3c21` [TELRATOLIMOD], the Activity entry in data set [10], in data set [11], in data set [12] and in [15] was “Non-Toxic” each time.
Turning to `CCOCc1nc2c(N)nc3ccccc3c2n1CC(C)(C)O` [RESIQUIMOD], the Activity entry in data set [10], in [11], in data set [12] and in data set [15] was “Toxic” throughout.
For `CCCCc1nc2c(N)nc3ccccc3c2n1Cc1ccc(CNC(=O)NCCCNC(=O)/C=C/c2ccc(O)c(OC)c2)cc1`, the result (with BMDC; in [1]; in the data set on Splenocyte) was Active. Also, the Activity entry in data set [2] was “Non-Toxic”; in data set [10], “Toxic”; in [11], “Toxic”; in data set [12], “Toxic”; in data set [15], “Toxic”. In addition, the “inhibition (INH)” value in the data set with RAW264.7 [3] amounted to 50%. The inhibition entry with RAW264.7 [4] and in the data set on RAW264.7 [6] was “Active” in each case. Moreover, in the data set on RAW264.7 [5], the inhibition entry is “inactive”. Further, the Survival with CT26 (time 35 day) stood at 80%.
As for `CCCCc1nc2c(N)nc3ccccc3c2n1Cc1ccc(CNC(=O)NCCCCCC(=O)NCc2ccc(O)c(OC)c2)cc1`, the result (with BMDC; in data set [1]; in the data set with Mus musculus [8]; in the data set on Splenocyte; in the data set on CT26 (time 35.0 day); with Mus musculus [14]) was Active. In the data set on Mus musculus [16], the result was Active. The Activity entry in [2], in data set [7], in [10], in [11], in data set [12] and in data set [13] was “Non-Toxic” throughout. For the same compound, the Activity entry in data set [15] is reported as “Non-Toxic”. In addition, the “inhibition (INH)” value in the data set on RAW264.7 [3] amounted to 50%. Besides, the inhibition entry in the data set with RAW264.7 [4] and in the data set with RAW264.7 [6] was “Active” throughout. The inhibition entry in the data set with RAW264.7 [5] is “inactive”. The outcome in the data set on Mus musculus [9] was inactive.
Regarding `CCCCc1nc2c(N)nc3ccccc3c2n1Cc1ccc(CNC(=O)c2cc(-c3ccc(O)cc3)ccc2O)cc1`, the result (with BMDC; in data set [1]; in the data set with Splenocyte) was Active. Moreover, the Activity result is “Toxic” in [2], “Non-Toxic” in [11] and “Non-Toxic” in data set [15]. In addition, in the data set with RAW264.7 [3], the “inhibition (INH)” value is on record as 50%. Also, the inhibition entry in the data set with RAW264.7 [4] and in the data set on RAW264.7 [6] was “Active” in each case. The inhibition entry with RAW264.7 [5] is “inactive”.
